The subject of experiment [1] is Hamster. Description: Interruption of pregnancy in hamster at 1 mg, sc administered on day 3 of pregnancy. Format: functional, organism-based. The note with it: Cricetinae. The essentials: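 Pregnant hamsters, ten per compound. A single 1 mg per animal dose is given subcutaneously in ethanol on day 3 of pregnancy, and interruption of pregnancy is scored (modified Giannina method).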

Experiment [2] relates to Cricetinae. Description: Induction of uterus contraction in hamster at 20 ug. In kind it is functional, tissue-based. The procedure, abridged:
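Isolated hamster uterine strip in vitro, Holton method; compound added at 20 µg and scored for oxytocin-like contractile activity.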

Experiment [3] deals with Gerbillinae. Description: Inhibition of PGE2-induced colon smooth muscle contraction in gerbil at […] pretreated for 30 seconds followed by PGE2-challenge measured after 90 seconds. In kind it is functional. The essentials:
(§1)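 Isolated colon smooth muscle from male gerbils in a chamber (Holton method). Compound is introduced at the stated level per 15 mL; 30 s later 40 ng PGE2 is added. Antagonism is read as % inhibition of the PGE2 response.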

Experiment [4] deals with Gerbillinae. The experiment can be described thus: (§2) Inhibition of PGE2-induced colon smooth muscle contraction in gerbil at 20 ug/15 ml pretreated for 30 seconds followed by PGE2-challenge measured after 90 seconds relative to control. In kind it is functional. The essentials: as §1
Experiment [5] relates to Gerbillinae. The experiment can be described thus: (§3) Inhibition of PGE2-induced colon smooth muscle contraction in gerbil at 40 ug/15 ml pretreated for 30 seconds followed by PGE2-challenge measured after 90 seconds relative to control. In kind it is functional. The essentials: as §1
The subject of experiment [6] is Gerbillinae. The experiment can be described thus: (§4) Inhibition of PGE2-induced colon smooth muscle contraction in gerbil at 80 ug/15 ml pretreated for 30 seconds followed by PGE2-challenge measured after 90 seconds relative to control. In kind it is functional. The essentials:
as §1

Experiment [7] has as its system Gerbillinae. Description: (§5) Inhibition of PGE2-induced colon smooth muscle contraction in gerbil at 125 ug/15 ml pretreated for 30 seconds followed by PGE2-challenge measured after 90 seconds relative to control. Format: functional. The essentials: as §1
Experiment [8] can be described thus: as §2. Format: functional, Gerbillinae. The essentials:
as §1

Experiment [9] can be described thus: as §3. Format: functional, Gerbillinae. The essentials: as §1
Experiment [10] in a line: as §4. In kind it is functional, Gerbillinae. The essentials:
as §1

Experiment [11] is described as follows: as §5. In kind it is functional, Gerbillinae. The essentials: as §1
For experiment [12], the system named is Hamster. The experiment can be described thus: Interruption of pregnancy in hamster at 12.5 ug, sc administered on day 3 of pregnancy relative to control. Format: functional, Cricetinae.

The source made the active and inactive calls. No cut-off for these calls is given here.

As to `CCCCC[C@](C)(O)/C=C/[C@H]1COC(=O)[C@@H]1CCCCCCC(=O)OC` (racemic), the outcome in experiment [1] and in [2] was inactive. The inhibition entry in experiment [3] is “inactive”.
Turning to `CCCCC[C@@H](O)/C=C/[C@@H](CO)[C@H](CO)CCCCCCC(=O)OC`, the result in [1] and in experiment [2] was inactive. Also, the inhibition result in [4], in experiment [5], in [6] and in experiment [7] was “inactive” in each case.
With `CCCCC[C@H](O)/C=C/[C@@H](CO)[C@H](CO)CCCCCCC(=O)OC`, the result in experiment [1] and in experiment [2] was inactive. The “inhibition (INH)” value in experiment [8] is given as 0%; in experiment [9], 14%; in experiment [10], 26%; in experiment [11], 41%.
In experiment [12], `CCCCC[C@H](O)/C=C/[C@@H]1[C@@H](C/C=C\CCCC(=O)O)[C@@H](O)C[C@H]1O` [DINOPROST] gave an Activity of 100%.
For `CCCCC[C@H](O)/C=C/[C@H]1COC(=O)[C@@H]1CCCCCCC(=O)OC` (racemic), the result in experiment [1] and in experiment [2] was inactive.
Regarding `CCCCC[C@@](C)(O)/C=C/[C@H]1COC(=O)[C@@H]1CCCCCCC(=O)OC` (racemic), the outcome in [1] and in experiment [2] was inactive. Besides, in [3], the inhibition result is “inactive”.
As for `CCCCC[C@@H](O)/C=C/[C@H]1COC(=O)[C@@H]1CCCCCCC(=O)OC` (single isomer, unassigned), the result in experiment [1] and in [2] was inactive.
